Laboratory results published in ChEMBL document CHEMBL1130120, “N-arylpiperazinyl-N'-propylamino derivatives of heteroaryl amides as functional uroselective alpha 1-adrenoceptor antagonists” (J Med Chem, 1997).

Experiments:
[1] = biological target: T1, Alpha-1A adrenergic receptor (Oryctolagus cuniculus, UniProt O02824); test: Antagonistic activity against alpha 1A/1L receptor was assessed in a rabbit bladder neck functional assay; conditions: read-out: pA2 (converted)
T1 sequence (O02824 whole entry): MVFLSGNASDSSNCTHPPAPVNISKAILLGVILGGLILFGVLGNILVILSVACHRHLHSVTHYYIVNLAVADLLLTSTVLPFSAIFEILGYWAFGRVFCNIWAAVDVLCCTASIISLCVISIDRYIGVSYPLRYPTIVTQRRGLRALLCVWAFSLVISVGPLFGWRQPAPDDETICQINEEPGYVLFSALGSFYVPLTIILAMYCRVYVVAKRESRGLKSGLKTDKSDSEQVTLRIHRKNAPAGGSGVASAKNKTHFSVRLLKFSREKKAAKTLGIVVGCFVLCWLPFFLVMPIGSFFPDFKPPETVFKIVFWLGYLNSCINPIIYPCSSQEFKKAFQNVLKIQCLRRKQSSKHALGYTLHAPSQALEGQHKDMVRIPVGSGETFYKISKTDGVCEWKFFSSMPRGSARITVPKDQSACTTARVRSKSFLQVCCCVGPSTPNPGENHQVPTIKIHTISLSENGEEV

[2] = biological target: T2, Alpha-1D adrenergic receptor (Rattus norvegicus, UniProt P23944); test: Antagonistic activity against rat aorta for affinity estimates representative of the Alpha-1D adrenergic receptor; assay type: functional, tissue-based; conditions: read-out: pA2 (converted)
T2 sequence (P23944 whole entry): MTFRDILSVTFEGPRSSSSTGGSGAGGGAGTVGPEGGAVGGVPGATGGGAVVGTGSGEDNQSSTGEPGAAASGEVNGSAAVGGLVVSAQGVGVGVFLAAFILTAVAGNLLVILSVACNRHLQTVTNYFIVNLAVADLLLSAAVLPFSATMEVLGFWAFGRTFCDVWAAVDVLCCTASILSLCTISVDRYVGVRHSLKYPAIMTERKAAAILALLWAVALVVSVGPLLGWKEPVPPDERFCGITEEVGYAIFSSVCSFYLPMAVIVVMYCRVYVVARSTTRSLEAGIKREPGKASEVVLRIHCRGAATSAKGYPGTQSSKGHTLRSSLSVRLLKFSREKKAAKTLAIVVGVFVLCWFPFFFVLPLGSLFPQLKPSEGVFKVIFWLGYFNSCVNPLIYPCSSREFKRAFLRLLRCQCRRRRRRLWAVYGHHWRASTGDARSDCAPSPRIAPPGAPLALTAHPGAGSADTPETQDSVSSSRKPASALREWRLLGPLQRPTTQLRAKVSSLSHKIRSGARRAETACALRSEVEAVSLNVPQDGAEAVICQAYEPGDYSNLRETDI
Method in brief: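 Isolated smooth-muscle tissue with cumulative norepinephrine concentration–effect curves (rat aorta, human lower urinary tract). Affinity obtained by full Schild regression for some antagonists. […] Competitive, reversible interaction at a single subtype assumed.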

[3] = biological target: T3, Alpha-1A adrenergic receptor (Bos taurus, UniProt P18130); test: In vitro for the displacement of [3H]prazosin binding to bovine Alpha-1A adrenergic receptor
T3 sequence (P18130 whole entry): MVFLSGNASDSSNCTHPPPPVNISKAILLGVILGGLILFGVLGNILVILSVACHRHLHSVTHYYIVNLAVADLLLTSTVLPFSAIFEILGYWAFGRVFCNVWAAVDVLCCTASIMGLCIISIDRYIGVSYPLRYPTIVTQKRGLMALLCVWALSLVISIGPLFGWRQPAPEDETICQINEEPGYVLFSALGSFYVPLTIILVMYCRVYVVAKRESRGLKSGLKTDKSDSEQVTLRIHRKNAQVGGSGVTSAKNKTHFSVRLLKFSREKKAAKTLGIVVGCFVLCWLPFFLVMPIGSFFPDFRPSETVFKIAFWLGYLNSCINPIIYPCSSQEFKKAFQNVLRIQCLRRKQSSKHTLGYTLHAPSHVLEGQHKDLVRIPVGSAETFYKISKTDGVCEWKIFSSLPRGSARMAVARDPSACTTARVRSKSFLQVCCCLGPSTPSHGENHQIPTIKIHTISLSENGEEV

| SMILES | Kb [1] | Kb [2] | Ki [3] |
| --- | --- | --- | --- |
| Cc1cnccc1N1CCN(CCCNc2ncccc2C(=O)N(C)C)CC1 | 0.2 µM |  |  |
| Cc1noc2ncc(C(=O)N(C)C)c(NCCCN3CCN(c4ccccc4OCC(F)(F)F)CC3)c12 | 0.00158 µM | 0.0794 µM |  |
| COc1cc(O)ccc1N1CCN(CCCNc2ncccc2C(=O)N(C)C)CC1 | 0.0126 µM | 0.0794 µM |  |
| CN(C)C(=O)c1cccnc1NCCCN1CCN(c2ccccc2Cc2ccccc2)CC1 | 0.00631 µM | 0.0794 µM |  |
| COc1ccccc1N1CCN(CCCNc2ncccc2C(=O)N2CCCC2)CC1 |  | 0.02 µM | 0.000794 µM |
| CSc1ccccc1N1CCN(CCCNc2ncccc2C(=O)N(C)C)CC1 | 0.000631 µM | 0.0316 µM |  |
| COc1cc(F)ccc1N1CCN(CCCNc2c(C(=O)N(C)C)cnc3c(C(N)=O)cccc23)CC1 | 0.000501 µM | 0.158 µM |  |
| COc1ccccc1N1CCN(CCCNc2ncncc2C(=O)N(C)C)CC1 | 0.00398 µM | 0.0501 µM |  |
| COc1cc(F)ccc1N1CCN(CCCNc2c(C(=O)N(C)C)cnc3c2nc(C)n3C)CC1 | 0.000631 µM | 0.0794 µM |  |
| CC(C)c1ccccc1N1CCN(CCCNc2ncccc2C(=O)N(C)C)CC1 | 0.000398 µM | 0.0631 µM |  |
| Cc1cccc(C)c1N1CCN(CCCNc2ncccc2C(=O)N(C)C)CC1 |  |  | 0.00794 µM |
| COc1ccccc1N1CCN(CCCNc2ncc(O)cc2C(=O)N(C)C)CC1 | 0.002 µM | 0.01 µM |  |
| CN(C)C(=O)c1cccnc1NCCCN1CCN(c2ccccc2C#N)CC1 | 0.002 µM | 0.01 µM |  |
| CN(C)C(=O)c1cccnc1N1CCC(NCCOc2ccccc2-c2cncnc2)CC1 | 0.02 µM | 2.51 µM |  |
| COc1ccccc1N1CCN(CCCNc2ccc(C)cc2C(=O)N(C)C)CC1 | 0.000501 µM | 0.02 µM |  |
| COc1cc(F)ccc1N1CCN(CCCNc2c(C(=O)N(C)C)c[nH]c3c(Cl)cn[n+]2-3)CC1 | 0.000794 µM | 0.158 µM |  |
| CN(C)C(=O)c1cccnc1NCCCN1CCN(c2ccccc2-c2ncco2)CC1 | 0.000316 µM | 0.0251 µM |  |
| COc1ccccc1N1CCN(CCCNc2ccc(C(=O)N(C)C)cn2)CC1 | 0.0251 µM | 0.0316 µM |  |
| COc1ccccc1N1CCN(CCCNc2ccccc2C(=O)c2ccccc2)CC1 | 0.0316 µM | 0.01 µM |  |
| CC(C)(Cc1c[nH]c2ccc(Cl)cc12)NCCOc1ccccc1OCC1CC1 | 0.0501 µM |  | 0.000794 µM |
| Cc1ccccc1N1CCN(CCCNc2ncccc2C(=O)N(C)C)CC1 | 0.002 µM | 0.01 µM | 0.000794 µM |
| COc1cc(F)ccc1N1CCN(CCCNc2c(C(=O)N(C)C)cnc3c(C#N)cccc23)CC1 | 0.00126 µM | 0.398 µM |  |
| Cc1nn(C)c2ncc(C(=O)N(C)C)c(NCCCN3CCN(c4ccc(F)cc4-c4ncco4)CC3)c12 | 0.000126 µM | 0.2 µM |  |
| CN(C)C(=O)c1cccnc1NCCCN1CCN(c2ccccc2OC(F)(F)F)CC1 | 0.00316 µM | 0.1 µM |  |
| COc1ccccc1N1CCN(CCCNc2ccccc2C(=O)N(C)C)CC1 | 0.001 µM | 0.0158 µM | 0.000398 µM |
| CNC(=O)c1cnc2c(c(C)nn2C)c1NCCCN1CCN(c2ccccc2OCC(F)(F)F)CC1 | 0.0001 µM | 0.00398 µM |  |
| CN(C)C(=O)c1cnc2ccccc2c1NCCCN1CCN(c2ccccc2OCC(F)(F)F)CC1 | 0.00398 µM | 0.1 µM |  |
| CN(C)C(=O)c1cccnc1NCCCN1CCN(c2ccccc2)CC1 | 0.00631 µM | 0.0158 µM | 0.002 µM |
| COc1ccccc1N1CCN(CCCNc2nc(C)cc(C)c2C(N)=O)CC1 | 0.01 µM | 0.0398 µM | 0.00158 µM |
| COc1ccccc1N1CCN(CCCOc2ccccc2C(=O)N(C)C)CC1 | 0.00398 µM | 0.0316 µM |  |
